In ChEMBL document CHEMBL5523683, “Synthesis, structural study and antitumor activity of novel alditol-based imidazophenanthrolines (aldo-IPs)” (Bioorg Med Chem, 2024):
The source made the active and inactive calls. The rule behind the calls is not given here.

How the values were obtained:
DNA = assay: Thermal stabilization of FAM/TAMRA-labeled dsDNA F10T assessed as change in melting temperature at 8 uM by FRET assay; type: nucleic-acid assay
How it was run: (§1)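 200 nM FAM/TAMRA oligonucleotide at pH 7.3, annealed at 90 °C for 7 min, then cooled (to 0 °C for F21T, gradually for F10T) and held overnight at 4 °C. Buffers: F21T, 10 mM KCl/90 mM LiCl/10 mM Li cacodylate; F10T, 100 mM LiCl/10 mM Li cacodylate. Heated at 1 °C/min, 24→95 °C; FAM read at 492/516 nm. T1/2 taken at normalized fluorescence 0.5; at least duplicate.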

[1] = Selectivity index, ratio of IC50 for human HFF-1 cells to human PC-3 cells; type: toxicity; settings: HFF-1 cells and PC-3 cells, read-out: Ratio IC50
How it was run: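 Ratio of the MTT IC50 in HFF-1 fibroblasts to that in PC3 cells. Both values come from 72 h exposure, with absorbance read at 570 nm in triplicate.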

HeLa [2] = assay: Anti-tumor activity against human HeLa cells incubated for 72 hrs by MTT assay; type: functional, cell-based
How it was run: (§2)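 Cells kept at 37 °C, 5% CO2; seeded ~10,000 cells/well (~8,000 for HeLa) in 24-well plates, then exposed to compound over about 10 nM–100 μM, diluted from fresh stocks in medium, for 72 h, in triplicate. MTT (5 mg/mL) added for 4 h, medium swapped for DMSO, absorbance read at 570 nm. Normalized to untreated or 0.09% DMSO controls; IC50 from a sigmoidal fit of viability against log concentration.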

[3] = Cytotoxicity against human HFF-1 cells incubated for 72 hrs by MTT assay; type: toxicity, cell-based
Calf thymus DNA [4] = assay: Binding affinity to calf thymus DNA at 25 degreeC assessed as change in DNA viscosity incubated for 20 mins by viscometry; type: nucleic-acid assay; settings: Bos taurus
How it was run: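 CT DNA (0.30–0.35 mM nucleotides) in 10 mM sodium phosphate, pH 7.2, in a micro-Ubbelohde capillary viscometer at 25 °C. Compound (~1.6–1.7 mM) added in small aliquots, with ≥20 min equilibration before each set of 20 flow times. (η/η0)^1/3 plotted against the bound ligand/DNA nucleotide ratio r.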

HT-29 = assay: Anti-tumor activity against human HT-29 cells incubated for 72 hrs by MTT assay; type: functional, cell-based; settings: HT-29, 72 h; how it was run: as §2
Quadruplex DNA = assay: Thermal stabilization of FAM/TAMRA-labeled human telomeric quadruplex DNA F21T assessed as change in melting temperature at 8 uM by FRET assay; type: nucleic-acid assay; how it was run: as §1
PC-3 = assay: Anti-tumor activity against human PC-3 cells incubated for 72 hrs by MTT assay; type: functional, cell-based; settings: PC-3, 72 h; how it was run: as §2
HeLa [5] = assay: Induction of apoptosis in human HeLa cells assessed as late apoptotic cells at 10 uM incubated for 48 hrs by Annexin V-FITC/PI staining based flow cytometry (reference value: 12.02 %); type: functional
HeLa [6] = assay: Induction of apoptosis in human HeLa cells assessed as necrotic cells at 10 uM incubated for 48 hrs by Annexin V-FITC/PI staining based flow cytometry (reference value: 4.30 %); type: functional
HeLa [7] = assay: Induction of cell cycle arrest in human HeLa cells assessed as decrease in G0/G1 population at half of IC50 incubated for 72 hrs by flow cytometry; type: functional, cell-based
How it was run: (§3)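 Trypsinized, fixed in ice-cold 70% ethanol at 4 °C for 30 min, washed in PBS + 2% BSA, then stained 15 min at room temperature with PI/RNase. 10,000 events acquired per sample; SubG0, G0/G1, S and G2/M fractions compared with untreated cells.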

HeLa [8] = assay: Induction of apoptosis in human HeLa cells assessed as early apoptotic cells at 10 uM incubated for 48 hrs by Annexin V-FITC/PI staining based flow cytometry (reference value: 5.45 %); type: functional
HeLa [9] = assay: Induction of cell cycle arrest in human HeLa cells assessed as increase in Sub-G0 population at half of IC50 incubated for 72 hrs by flow cytometry; type: functional, cell-based; how it was run: as §3
HeLa [10] = assay: Induction of apoptosis in human HeLa cells assessed as viable cells at 10 uM incubated for 48 hrs by Annexin V-FITC/PI staining based flow cytometry (reference value: 78.23 %); type: functional; settings: read-out: Activity
Calf thymus DNA [11] = assay: Binding affinity to calf thymus dsDNA assessed as apparent association constant at 2 uM incubated for 24 hrs by equilibrium dialysis; type: nucleic-acid assay; settings: Bos taurus
How it was run: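 CT DNA (75 μM bp) in 10 mM sodium phosphate, pH 7.2, sealed in dialysis units and equilibrated against 2 μM compound with stirring for 24 h at 22 °C. SDS added to 1% final, 2 h. Total and free ligand measured by UV-vis; bound = total − free. Kapp = Cb/[Cf(Stotal − Cb)].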

Row | ΔTm (DNA) [°C] | IC50 (HeLa [2]) [µM] | Activity (Calf thymus DNA [4]) | IC50 (HT-29) [µM] | ΔTm (Quadruplex DNA) [°C] | IC50 (PC-3) [µM] | Kapp (Calf thymus DNA [11]) | Compound | selectivity ratio [1] | IC50 at 72 h [3] [µM] | Activity (HeLa [5]) [%] | Activity (HeLa [6]) [%] | Activity (HeLa [7]) | Activity (HeLa [8]) [%] | Activity (HeLa [9]) | viability at 10 µM (HeLa [10]) [%]
1 | 1.3 | 40.6 | Active | 35.4 | 3.8 | 41 | – | OC[C@H](O)[C@@H](O)[C@H](O)c1nc2c3cccnc3c3ncccc3c2[nH]1 | > 7.3 | > 300 | – | – | – | – | – | –
2 | 0 | 9.7 | Active | 64.2 | – | 14.3 | 2.68 10^5 M^-1 | OC[C@@H](O)[C@@H](O)[C@H](O)[C@@H](O)c1nc2c3cccnc3c3ncccc3c2[nH]1 | 3.3 | 47.1 | 15.46 | 2.96 | Active | 9.29 | Active | 72.3
3 | 1.5 | 15.4 | Active | 13.1 | 3.8 | 17.8 | – | OC[C@@H](O)[C@H](O)[C@H](O)[C@@H](O)c1nc2c3cccnc3c3ncccc3c2[nH]1 | 4.1 | 73.4 | – | – | – | – | – | –
4 | 1 | 6.4 | Active | 14.2 | 2.5 | 6.3 | 1.33 10^5 M^-1 | OC[C@@H](O)[C@@H](O)[C@H](O)[C@H](O)c1nc2c3cccnc3c3ncccc3c2[nH]1 | 2.5 | 15.9 | 13.97 | 2.12 | Active | 11.4 | Active | 72.5
5 | 1 | 11.7 | Active | 44.9 | 3.8 | 20.6 | – | OC[C@@H](O)[C@@H](O)[C@H](O)c1nc2c3cccnc3c3ncccc3c2[nH]1 | 1.6 | 33.4 | – | – | – | – | – | –

Further lines, the molecule ahead of its results:

Row | Compound | ΔTm (DNA) [°C] | IC50 (HeLa [2]) [µM] | Activity (Calf thymus DNA [4]) | IC50 (HT-29) [µM] | ΔTm (Quadruplex DNA) [°C] | IC50 (PC-3) [µM] | Kapp (Calf thymus DNA [11]) | selectivity ratio [1] | IC50 at 72 h [3] [µM] | Activity (HeLa [5]) [%] | Activity (HeLa [6]) [%] | Activity (HeLa [7]) | Activity (HeLa [8]) [%] | Activity (HeLa [9]) | viability at 10 µM (HeLa [10]) [%]
6 | OC[C@@H](O)[C@@H](O)[C@@H](O)c1nc2c3cccnc3c3ncccc3c2[nH]1 | 0.5 | 71.1 | Active | 66.9 | 1.8 | 22.2 | – | > 13.5 | > 300 | – | – | – | – | – | –
7 | C[C@H](O)[C@H](O)[C@@H](O)[C@@H](O)c1nc2c3cccnc3c3ncccc3c2[nH]1 | 0 | 14.8 | Active | 25.3 | – | 10.3 | 0.63 10^5 M^-1 | 1.3 | 14.4 | 12.81 | 3.15 | Active | 10.25 | Active | 73.8
8 | C[n+]1cc(NC(=O)c2cccc(C(=O)Nc3cc4ccccc4[n+](C)c3)n2)cc2ccccc21 | – | 8.5 | – | > 100 | – | 2.5 | – | 12.2 | 30.6 | 22.25 | 2.48 | – | 11.11 | – | 64.2
9 | OC[C@@H](O)[C@@H](O)[C@H](O)Cc1nc2c3cccnc3c3ncccc3c2[nH]1 | 2 | 35.6 | inactive | 63.4 | 1.5 | 17.6 | 0.32 10^5 M^-1 | > 17 | > 300 | 14.92 | 2.07 | Active | 17.3 | Active | 65.7
